Screens as filed in PubChem.
INS promoter inh – TRM-6 insulin promoter activity inhibition; TRM-6 cells (human fetal islet line), insulin promoter-eGFP reporter, imaging; reporter expression induced with tamoxifen; inhibition, % at 2 µM; hit rate 0.9% among 130,000; AID 1273;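 active = inhibition above the mean plus 3 SD, with well images judged a real hit on visual review, cut at about 60% in these data, passing the limit was not always enough; inconclusive = inhibition over the cutoff but images rejected on review; inactive = inhibition not above the cutoff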
RBBP9 inh – blocks human serine hydrolase RBBP9 | O75884 | recombinant RBBP9, FP-Rh probe fluorescence polarization | inhibition, % at 7.94 µM | hit rate 0.2% among 220,000 | AID 1515;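 active = inhibition above the campaign mean of all tested compounds plus 3 SD, cut at about 14% in these data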;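 also: plate controls were DMSO wells with RBBP9 for no effect and wells lacking RBBP9 protein for full effect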
Target sequence (O75884 whole entry, looked up): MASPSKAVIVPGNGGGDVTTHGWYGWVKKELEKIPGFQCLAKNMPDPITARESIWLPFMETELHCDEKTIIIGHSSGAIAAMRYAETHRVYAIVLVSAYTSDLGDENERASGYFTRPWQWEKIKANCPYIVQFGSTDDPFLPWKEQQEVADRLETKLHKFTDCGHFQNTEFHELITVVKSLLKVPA
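Assay system: recombinant human RBBP9; Reagent: Serine-hydrolase probe FP-Rh, 375 nM pre-mixing; Doses: 7.94 µM single dose, 0.794% DMSO; Incubation: 30 min then 45 min, 25 °C; Detection: fluorescence polarization (mP), excitation 525 nm, emission 598 nm; Evaluation: percent inhibition from mP, scaled between DMSO and no-protein wells.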
Ins promoter up – MIN6 insulin promoter up-regulation. hit rate 0.3% among 190,000. z-score at 5 µM. AID 1625. MIN6 insulin promoter-GFP reporter, high-content imaging; active compounds read high;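 active = z-score above 3 at 5 µM with at least 500 cells counted in the well; inconclusive = wells under 500 cells, flagged as cytotoxic or low count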
Autophagy HCS – modulators of autophagy; MEF GFP-LC3 puncta imaging; test concentration mostly 10 µM; calls only at 10 µM (by protocol); hit rate 0.98% among 190,000;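 active = percentage of spot-positive cells more than 3 SD above its plate mean, without a fluorescence outlier flag or 80% toxicity; inconclusive = no clear call, values can overlap the other calls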;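 also: spot-positive cell cutoff set from DMSO-treated cells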
Arbovirus anti – antivirals against arbovirus infection; inhibition, % at 10 µM; hit rate 0.37% among 200,000; arbovirus infection cell-based antiviral screen; AID 1251; in the data active = inhibition above about 30%
PKD1 inh – blocks activity of human protein kinase D1; Q15139; PKD1 kinase fluorescence polarization assay; inhibition, % (no concentration beside the values); hit rate 0.056% among 200,000; AID 797; in the data active = inhibition above about 50%
Starred values were filed as active, the others as inactive; i = inactive; u = inconclusive; x = no result given; + = active, no number. Sampled rows, rich in hits. Any-hit rate of the full collection: about 2.1%.

SMILES	INS promoter inh	RBBP9 inh	Ins promoter up	Autophagy HCS	Arbovirus anti	PKD1 inh
Cn1cc(Br)c(C(=O)NC(=S)Nc2ccc(S(N)(=O)=O)cc2)n1	x	-9	-0.06	+	0	2
COc1cc(-c2nc3ccccn3c2/N=C/c2cccc(OC)c2O)ccc1O	36	-6	-0.02	i	-10	2
Cc1cc(C)nc(NC(=O)c2cnc3sccn3c2=O)n1	x	-4	0.39	x	5	-4
CC1CC(=O)C2=C(C1)OC(N)=C(C#N)C2c1coc2ccccc2c1=O (stereo not given)	-32	-12	3*	i	-1	-12
CCOC(=O)C1CCCN(c2c(C(=O)c3ccccc3)cnc3ccc(OC)cc23)C1 (stereo not given)	x	-2	-1.7	i	3	2
CCOC(=O)c1c2n(c3ccc(O)cc13)CCCCC2	86*	2	1.1	i	1	-6
Clc1cccc(-c2cc3nc4c(c(N5CCNCC5)n3n2)CCCC4)c1	-24	-5	x	+	-37	-5
Nc1cc(-c2cccc(Br)c2)nn1Cc1ccccc1	20	-8	0.27	+	0	-9
OC(c1ccccc1)C1CN(Cc2ccccc2)CCC1(O)c1ccccc1 (stereo not given)	-283	-10	-0.78	i	33*	-1
CSc1ccc(S(=O)(=O)Nc2ccc3c4c(cccc24)CC3)cc1	-3	-10	1.4	i	2	-7
COC(=O)c1ccccc1Sc1ncnc2onc(C)c12	-31	-6	0.23	i	-5	-6
COc1ccc(-c2noc(CN(C)S(=O)(=O)c3ccccc3)n2)cc1OC	-48	-7	x	i	x	-7
Cc1cccc(-n2c(SCC(=O)NCc3ccc4c(c3)OCO4)nc3ccccc3c2=O)c1	-38	-4	-0.21	i	-7	-5
CCOC(=O)c1cc(-c2nnc(-c3ccc(Cl)cc3)o2)c(C)nc1C	x	-2	-0.99	i	-3	-8
CC(=O)C1=C(C)NC(SCC(=O)c2ccc(Cl)c(Cl)c2)=C(C#N)C1c1ccco1 (stereo not given)	x	-8	x	+	x	13
CC(C)C(NC(=O)C12CC3CC(CC(C3)C1)C2)C(=O)N/N=C/C1=C(N2CCOCC2)C(=C\c2ccc([N+](=O)[O-])cc2)/CC1 (stereo not given)	-176	-4	0.27	+	-3	-6
N#Cc1sc2nc(-c3cccs3)cc(-c3ccc(Cl)cc3)c2c1N	x	-4	-0.14	+	2	-12
COc1ccc(-c2nc(Cn3c(SCc4cccc(F)c4)nc4ccncc43)c(C)o2)cc1OC	x	-7	0.74	+	-9	1
Cc1cc(-n2c(C)cc(C(=O)COC(=O)CN=C3NS(=O)(=O)c4ccccc43)c2C)no1	-104	-8	0.36	i	7	-6
O=C(CSCc1ccc(Cl)cc1)NN=C1CCCC1	-33	-6	1.4	i	-5	2
CCOC(=O)C1=C(C)N=c2s/c(=C\c3ccc(OC(C)=O)cc3)c(=O)n2C1/C=C/c1ccccc1 (stereo not given)	-239	-8	0.07	i	-2	-11
COCCN1C(=S)NC(c2cccc(C(F)(F)F)c2)C(C(=O)N2CCOCC2)=C1C (stereo not given)	x	5	-0.43	i	1	-7
CCCCN1CC(O)=C(c2nc(-c3ccc(Cl)cc3)cs2)C1=N	-4	9	-0.88	+	5	-3
COCCCN1C(=O)c2[nH]nc(-c3ccccc3O)c2C1c1cccc(Cl)c1 (stereo not given)	x	-9	x	+	-10	12
CN=C(Nc1cc(C)nn1-c1ccccc1)c1ccccc1F	-31	-2	0.63	i	-1	-10
SMILES	INS promoter inh	RBBP9 inh	Ins promoter up	Autophagy HCS	Arbovirus anti	PKD1 inh
CN(C(=O)c1cc2c(s1)-c1ccccc1S(=O)(=O)C2)c1ccccc1	x	-1	0.07	x	x	x
N=c1n(CCN2CCCCC2)c2ccccc2n1CC(O)COc1ccccc1 (stereo not given)	x	-17	-1.3	+	-21	-9
CN(C)C(=O)C(=O)c1c(-c2ccccc2)cc2ccccn12	-41	3	0.52	i	4	-11
Cc1cccc(COCC(Cc2ccccc2)N2CCN(C(=O)c3ccc(C(F)(F)F)cc3)CCC2=O)c1 (stereo not given)	-55	3	0.21	i	-15	-14
Nc1ccc(-c2nc3nc(N)nc(N)c3nc2-c2ccc(N)cc2)cc1	x	-5	4.9*	x	x	x
CCCCCCNc1c([N+](=O)[O-])cc(C)cc1[N+](=O)[O-]	-23	-8	x	i	x	-1
C=CCNC(=O)NC(=O)c1csc([N+](=O)[O-])c1	x	-11	0.41	x	x	x
Oc1cccc(/C=N/Nc2cc(N3CCCC3)nc(N3CCCC3)n2)c1	-18	-6	-0.33	i	28	-2
CCOc1cc(/C=N/NC(N)=S)cc(Br)c1OCc1ccccc1C	18	3	0	+	-34	-13
Cc1cccc2sc(NC(=O)C3=NN(c4ccccc4)C(=O)CC3)nc12	x	0	-1.2	i	3	1
CCc1cc2cc3c(cc2nc1SCC(=O)Nc1cc(C)on1)OCO3	x	-7	0.23	+	-7	1
CCC1=NN2C(=N)/C(=C\c3ccc(SCc4ccco4)o3)C(=O)N=C2S1	46	-8	0.09	i	62*	-8
N=C1C(c2nc(-c3ccc(Cl)cc3)cs2)=C(O)CN1CCCN1CCOCC1	x	-5	-1.2	i	1	3
CCOC(=O)c1cnc(C(C)(C)C)[nH]c1=O	73	-8	0.6	i	6	-8
CCOc1c(C)cc(-c2ncccc2O)cc1C	82*	5	-0.62	i	1	-2
CCCc1nn2c(N)c(/C=C3\C=Nc4ccccc43)c(=O)nc2s1	21	3	0	i	71*	-18
COCCn1c(SCC(=O)Nc2nnc(C)s2)nnc1-c1c[nH]c2ccccc12	-37	-11	0.49	i	6	-5
O=C1c2cccc3cccc(c23)N1Cc1ccc(F)cc1	-25	-6	x	i	-4	1
CCOC(=O)C1=C(C)N=c2s/c(=C\c3ccc(OC(C)=O)c(OCC)c3)c(=O)n2C1/C=C/c1ccccc1 (stereo not given)	x	-4	-0.1	+	4	5
O=[N+]([O-])c1cccc(/C=N/NC2=NS(=O)(=O)c3ccccc32)c1	30	-6	-1.1	i	-9	1
O=C(CSc1nnnn1Cc1ccccc1)c1ccccc1F	93*	-4	-0.54	i	28	1
CCNc1nc(NCC)nc(SCCOC(=O)Nc2ccccc2)n1	62	-9	-1.5	i	27	-8
